Legend:
[1] = Growth inhibition of human PC3 cells after 48 hrs; type: functional; conditions: PC-3, 48 h
How it was run: (§1)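 NCI-60 human tumour cell line panel screen run at the US National Cancer Institute under its standard cytotoxicity protocol. It covers leukaemia, NSCLC, colon, CNS, melanoma, ovarian, renal, prostate and breast lines. An initial single-dose test was followed by five-dose testing with 48 h compound exposure.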

[2] = Growth inhibition of human Hs 578T cells after 48 hrs; type: functional; how it was run: as §1
A549 = assay: Growth inhibition of human A549/ATCC cells after 48 hrs; type: functional; conditions: A549, 48 h; how it was run: as §1
SNB-75 = assay: Growth inhibition of human SNB75 cells after 48 hrs; type: functional; conditions: SNB-75, 48 h
How it was run: (§2)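 Run by the NCI 58-cell-line screen under its standard cytotoxicity protocol. Compounds were first tested at a single dose, then at five doses. Cells were exposed to compound for 48 h.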

NCI-H23 = assay: Growth inhibition of human NCI-H23 cells after 48 hrs; type: functional; conditions: NCI-H23, 48 h, read-out: pLC50 (the source's name) (converted); how it was run: as §1
SK-MEL-28 = assay: Growth inhibition of human SK-MEL-28 cells after 48 hrs; type: functional; conditions: SK-MEL-28, 48 h; how it was run: as §1
[3] = Growth inhibition of human SF539 cells after 48 hrs; type: functional; conditions: SF-539, 48 h; how it was run: as §1
[4] = Lipophilicity, log K of the compound by HPLC analysis
Klebsiella pneumoniae = assay: Antimicrobial activity against Klebsiella pneumoniae assessed as inhibition at 20 ug/6 mm disk after 1 to 2 days by agar diffusion assay; type: functional
How it was run: (§3)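 Standard agar diffusion: 6-mm paper disks loaded with 20 µg of compound were placed on inoculated plates. Inhibition-zone diameter (mm) was read after 1 and 2 days of growth.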

MCF7 [5] = assay: Growth inhibition of human MCF7 cells after 48 hrs; type: functional; conditions: MCF7, 48 h; how it was run: as §1
A498 = assay: Growth inhibition of human A498 cells after 48 hrs; type: functional; conditions: A498, 48 h; how it was run: as §1
[6] = Growth inhibition of human HOP92 cells after 48 hrs; type: functional; conditions: HOP-92, 48 h; how it was run: as §1
IGROV-1 = assay: Growth inhibition of human IGROV1 cells after 48 hrs; type: functional; conditions: IGROV-1, 48 h; how it was run: as §1
[7] = Growth inhibition of human MOLT4 cells after 48 hrs; type: functional; conditions: MOLT-4, 48 h; how it was run: as §1
[8] = Growth inhibition of human BT549 cells after 48 hrs; type: functional; conditions: BT-549, 48 h; how it was run: as §1
[9] = Growth inhibition of human UACC257 cells after 48 hrs; type: functional; conditions: UACC-257, 48 h; how it was run: as §2
Escherichia coli = assay: Antimicrobial activity against Escherichia coli tolC assessed as inhibition at 20 ug/6 mm disk after 1 to 2 days by agar diffusion assay; type: functional; how it was run: as §3
[10] = Growth inhibition of human OVCAR8 cells after 48 hrs; type: functional; conditions: OVCAR-8, 48 h; how it was run: as §1
U-251 = assay: Growth inhibition of human U251 cells after 48 hrs; type: functional; conditions: U-251, 48 h, read-out: pLC50 (the source's name) (converted); how it was run: as §2
NCI-H522 = assay: Growth inhibition of human NCI-H522 cells after 48 hrs; type: functional; conditions: NCI-H522, 48 h; how it was run: as §1
[11] = Cytotoxicity against human fibroblasts assessed as cell viability after 24 hrs incubation by MTT assay; type: cell-based; conditions: Fibroblast
How it was run: (§4)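 Cell lines came from DSMZ; primary human fibroblasts served as non-cancer controls. Cells were grown in medium with 10% FCS, seeded at 50,000 cells/ml, and grown 2 days at 37 °C, 10% CO2. Serial dilutions were then added for 24 h. MTT (final 0.5 mg/ml) was added for 2 h. Formazan was pelleted, PBS-washed, dissolved in isopropanol/0.4% HCl and read at 590 nm. Two parallel experiments were run. IC50 was taken as the concentration giving 50% of untreated-control absorbance.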

Saccharomyces cerevisiae = assay: Antimicrobial activity against Saccharomyces cerevisiae assessed as inhibition at 20 ug/6 mm disk after 1 to 2 days by agar diffusion assay; type: functional; how it was run: as §3
MCF7 [12] = assay: Cytotoxicity against human MCF7 cells assessed as cell viability after 24 hrs incubation by MTT assay; type: functional, cell-based; conditions: MCF7, 24 h; how it was run: as §4
[13] = Growth inhibition of human OVCAR4 cells after 48 hrs; type: functional; conditions: OVCAR-4, 48 h; how it was run: as §1
HL-60(TB) = assay: Growth inhibition of human HL-60(TB) cells after 48 hrs; type: functional; conditions: HL-60, 48 h; how it was run: as §1
Mycolicibacterium phlei = assay: Antimicrobial activity against Mycobacterium phlei assessed as inhibition at 20 ug/6 mm disk after 1 to 2 days by agar diffusion assay; type: functional; how it was run: as §3
[14] = Growth inhibition of human HCT116 cells after 48 hrs; type: functional; conditions: HCT-116, 48 h; how it was run: as §1
[15] = Growth inhibition of human UACC62 cells after 48 hrs; type: functional; conditions: UACC-62, 48 h; how it was run: as §2
SNB-19 = assay: Growth inhibition of human SNB19 cells after 48 hrs; type: functional; conditions: SNB-19, 48 h, read-out: pLC50 (the source's name) (converted); how it was run: as §2
Staphylococcus aureus = assay: Antimicrobial activity against Staphylococcus aureus assessed as inhibition at 20 ug/6 mm disk after 1 to 2 days by agar diffusion assay; type: functional; how it was run: as §3
786-0 = assay: Growth inhibition of human 786-0 cells after 48 hrs; type: functional; conditions: 786-0, 48 h; how it was run: as §1
SK-MEL-5 = assay: Growth inhibition of human SK-MEL-5 cells after 48 hrs; type: functional; conditions: SK-MEL-5, 48 h; how it was run: as §2
[16] = read-out: pLC50 (the source's name) (converted)

Work on `COc1ccc(N(CC(=O)NCCC[Te]c2ccccc2)C(=O)CCSC2=C(C)C(=O)c3ccccc3C2=O)cc1` yielded an LC50 [1] of 14.8 µM, a GI50 [2] of 1780 nM and an LC50 [2] of over 100 µM. The GI50 (A549) was 257 nM, the CC50 (A549; [16]) was 3.47 µM and the TGI (A549; read-out: pTGI (converted)) was 724 nM. For the same molecule, the GI50 (SNB-75) was 1820 nM, the CC50 (SNB-75; [16]) was 45.7 µM and the TGI (SNB-75; read-out: pTGI (converted)) was 6.92 µM. The CC50 (NCI-H23) was 20.4 µM, the GI50 (SK-MEL-28) was 2090 nM and the CC50 (SK-MEL-28; [16]) was 12 µM. For the same molecule, the TGI (SK-MEL-28; read-out: pTGI (converted)) was 4.68 µM, the GI50 [3] was 2140 nM and the CC50 [3, 16] was 7.08 µM. The TGI ([3]; read-out: pTGI (converted)) was 3.89 µM, the “log K” value [4] was -0.54 and the “diameter of the inhibition zone (DIZ)” value (Klebsiella pneumoniae) was 12 mm. The GI50 (MCF7 [5]) was 490 nM, the LC50 (concentration killing 50% of cells) (MCF7 [5]) was 75.9 µM and the TGI (MCF7 [5]; read-out: pTGI (converted)) was 12 µM. The GI50 (A498) was 1350 nM, the TGI (A498; read-out: pTGI (converted)) was 3.24 µM and the GI50 [6] was 1450 nM. For the same molecule, the CC50 [6, 16] was 13.2 µM, the TGI ([6]; read-out: pTGI (converted)) was 3.98 µM and the GI50 (IGROV-1) was 776 nM. The CC50 (IGROV-1; [16]) was 5.37 µM, the TGI (IGROV-1; read-out: pTGI (converted)) was 2190 nM and the GI50 [7] was 537 nM. The CC50 [7, 16] was over 100 µM, the TGI ([7]; read-out: pTGI (converted)) was 3.55 µM and the LC50 (concentration killing 50% of cells) [8] was 16.6 µM. The GI50 [9] was 2040 nM, the CC50 [9, 16] was 16.6 µM and the TGI ([9]; read-out: pTGI (converted)) was 5.01 µM. For the same molecule, the “diameter of the inhibition zone (DIZ)” value (Escherichia coli) was 12 mm, the GI50 [10] was 589 nM and the LC50 [10] was 30.9 µM. For the same molecule, the TGI ([10]; read-out: pTGI (converted)) was 3.8 µM, the CC50 (U-251) was over 100 µM and the GI50 (NCI-H522) was 1070 nM. The CC50 (NCI-H522; [16]) was over 100 µM, the TGI (NCI-H522; read-out: pTGI (converted)) was 3.39 µM and the IC50 [11] was 4 µM. The “diameter of the inhibition zone (DIZ)” value (Saccharomyces cerevisiae) was 0 mm, the IC50 (MCF7 [12]) was 7 µM and the GI50 [13] was 2630 nM. The LC50 [13] was 31.6 µM, the TGI ([13]; read-out: pTGI (converted)) was 10.2 µM and the GI50 (HL-60(TB)) was 2880 nM. The CC50 (HL-60(TB); [16]) was over 100 µM, the TGI (HL-60(TB); read-out: pTGI (converted)) was 6.76 µM and the “diameter of the inhibition zone (DIZ)” value (Mycolicibacterium phlei) was 15 mm. For the same molecule, the GI50 [14] was 339 nM, the CC50 [14, 16] was 5.5 µM and the TGI ([14]; read-out: pTGI (converted)) was 1290 nM. For the same molecule, the GI50 [15] was 1910 nM, the CC50 [15, 16] was 19.1 µM and the TGI ([15]; read-out: pTGI (converted)) was 4.9 µM. The CC50 (SNB-19) was 56.2 µM, the “diameter of the inhibition zone (DIZ)” value (Staphylococcus aureus) was 11 mm and the GI50 (786-0) was 2090 nM. For the same molecule, the LC50 (786-0) was 8.91 µM, the TGI (786-0; read-out: pTGI (converted)) was 4.37 µM and the GI50 (SK-MEL-5) was 1620 nM. For the same molecule, the CC50 (SK-MEL-5; [16]) was 5.75 µM and the TGI (SK-MEL-5; read-out: pTGI (converted)) was 3.09 µM.

Reference: ChEMBL document CHEMBL3351600, “Sulfur, selenium and tellurium pseudopeptides: synthesis and biological evaluation” (Bioorg Med Chem, 2014)
